In ChEMBL document CHEMBL1148262, “Stability studies of C-4',6' acetal benzylmaltosides synthesized as inhibitors of smooth muscle cell proliferation” (Bioorg Med Chem Lett, 2004):
pIC50: −log10 of the molar value.

Columns and labels:
[1] = Stability of compound determined in medium mimicking stomach as percent remaining at 18-20 hr at a pH of 1; type: ADME; conditions: pH 1
[2] = Half-life of compound at a pH of 1 was determined; type: ADME; conditions: pH 1
[3] = Half-life of compound at a pH of 1.4 was determined; type: ADME; conditions: pH 1.4
[4] = Half-life of compound at a pH of 1.9 was determined; type: ADME; conditions: pH 1.9
[5] = Half-life of compound at a pH of 2.5 was determined; type: ADME; conditions: pH 2.5
[6] = Half-life of compound at a pH of 3 was determined; type: ADME; conditions: pH 3
[7] = Half-life of compound at a pH of 3.5 was determined; type: ADME; conditions: pH 3.5
[8] = Half-life of compound at a pH of 4 was determined; type: ADME; conditions: pH 4
[9] = Half-life of compound at a pH of 4.5 was determined; type: ADME; conditions: pH 4.5
[10] = Concentration inducing 50% inhibition of human aortic endothelial cell (HAEC) proliferation; type: functional, cell-based
Outline: (§1)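 HASMC or HAEC from passage 3–6, grown to 70–80% confluence in 24-well plates, then held 24–48 h without serum or growth factors to make them quiescent. Restimulated with serum or growth factor for 24 h with 0.5 µCi/mL ³H-thymidine. Compounds were added from 50% ethanol stock at 1–100 µM. TCA-precipitable counts were measured in triplicate, as percent of stimulated control, and IC50 was derived.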

HASMC = assay: Concentration inducing 50% inhibition of Human aortic smooth muscle cell (HASMC) proliferation; type: functional, cell-based; outline: as §1
[11] = Percent degradation of compound at a pH of 1 over a 18 hr period; type: ADME; conditions: pH 1; read-out: Degradation
Rattus norvegicus = assay: In vivo percent reduction in intimal thickening rat balloon injury model at a dose of 100 mg/kg; Range is 18-39 %; type: functional

SMILES | Remaining [1] [%] | half-life [2] [h] | half-life [3] [h] | half-life [4] [h] | half-life [5] [h] | half-life [6] [h] | half-life [7] [h] | half-life [8] [h] | half-life [9] [h] | degraded at 18 h [11] [%] | pIC50 [10] | pIC50 (HASMC) | Reduction (Rattus norvegicus) [%]
CC(=O)Nc1cc(CO[C@@H]2O[C@@H](COC(=O)c3ccccc3)[C@H](O[C@H]3OC4CO[C@@H](c5ccncc5)OC4[C@H](O)[C@@H]3O)[C@H](O)[C@@H]2O)ccc1Cl (stereo not given in full) | 97 | > 20 | > 20 | > 20 | > 20 | > 20 | > 20 | > 20 | > 20 | – | – | 8.52 | –
CC(=O)Nc1cc(CO[C@@H]2O[C@@H](COC(=O)c3ccccc3)[C@H](O[C@H]3OC4CO[C@@H](c5ccccc5)OC4[C@H](O)[C@@H]3O)[C@H](O)[C@@H]2O)ccc1Cl (stereo not given in full) | 0 | 1.9 | 2.3 | 4.2 | 13 | > 20 | > 20 | > 20 | > 20 | 100 | 6.03 | 7.70 | 39
CC(=O)Nc1cc(CO[C@@H]2O[C@@H](COC(=O)c3ccccc3)[C@H](O[C@H]3OC4CO[C@@H](c5ccc([N+](=O)[O-])cc5)OC4[C@H](O)[C@@H]3O)[C@H](O)[C@@H]2O)ccc1Cl (stereo not given in full) | – | – | – | – | – | – | – | – | – | – | 6.43 | 8.52 | –
CC(=O)Nc1cc(CO[C@@H]2O[C@@H](COC(=O)c3ccccc3)[C@H](O[C@H]3O[C@@H](CO)[C@@H](O)[C@H](O)[C@@H]3O)[C@H](O)[C@@H]2O)ccc1Cl | – | – | – | – | – | – | – | – | – | – | – | 4.46 | –
CC(=O)Nc1cc(CO[C@@H]2O[C@@H](COC(=O)c3ccccc3)[C@H](O[C@H]3OC4CO[C@@H](Cc5ccccc5)OC4[C@H](O)[C@@H]3O)[C@H](O)[C@@H]2O)ccc1Cl (stereo not given in full) | 94 | > 20 | > 20 | > 20 | > 20 | > 20 | > 20 | > 20 | > 20 | – | – | 7.46 | –
CC(=O)Nc1cc(CO[C@@H]2O[C@@H](COC(=O)c3ccccc3)[C@H](O[C@H]3OC4CO[C@@H](c5ccc(Cl)cc5)OC4[C@H](O)[C@@H]3O)[C@H](O)[C@@H]2O)ccc1Cl (stereo not given in full) | 0 | 1.7 | 4 | 13.3 | > 20 | > 20 | > 20 | > 20 | > 20 | – | 6.49 | 7.64 | –

Second part, led by results:

Remaining [1] [%] | half-life [2] [h] | half-life [3] [h] | half-life [4] [h] | half-life [5] [h] | half-life [6] [h] | half-life [7] [h] | half-life [8] [h] | half-life [9] [h] | degraded at 18 h [11] [%] | SMILES | pIC50 [10] | pIC50 (HASMC) | Reduction (Rattus norvegicus) [%]
52 | > 20 | > 20 | > 20 | > 20 | > 20 | > 20 | > 20 | > 20 | – | CC[C@@H]1OCC2O[C@H](O[C@@H]3[C@H](O)[C@H](O)[C@H](OCc4ccc(Cl)c(NC(C)=O)c4)O[C@H]3COC(=O)c3ccccc3)[C@@H](O)[C@@H](O)C2O1 (stereo not given in full) | 6.63 | 7.43 | –
68 | > 20 | > 20 | > 20 | > 20 | > 20 | > 20 | > 20 | > 20 | 32 | CC(=O)Nc1cc(CO[C@@H]2O[C@@H](COC(=O)c3ccccc3)[C@H](O[C@H]3OC4CO[C@@H](C)OC4[C@H](O)[C@@H]3O)[C@H](O)[C@@H]2O)ccc1Cl (stereo not given in full) | 6.59 | 6.99 | –
53 | > 20 | > 20 | > 20 | > 20 | > 20 | > 20 | > 20 | > 20 | – | CC(=O)Nc1cc(CO[C@@H]2O[C@@H](COC(=O)c3ccccc3)[C@H](O[C@H]3OC4CO[C@@H](C(C)C)OC4[C@H](O)[C@@H]3O)[C@H](O)[C@@H]2O)ccc1Cl (stereo not given in full) | – | 8.52 | –
